Experimental data from different studies.
Lines come from different studies, so protocols differ. In brackets after ≈: the same amount, converted by molar mass.

| SMILES | target or system | test | system | setting | quantity | result |
| --- | --- | --- | --- | --- | --- | --- |
| O/N=c1\cc2n(-c3ccc(Cl)cc3)c3ccccc3nc-2cc1Nc1ccc(Cl)cc1 | Mycobacteroides abscessus | microbial growth | – | clinical isolate | MIC | > 30 µM |
| CN(C)c1cc(NC(=O)Cc2ccncn2)c(O)c2c1C[C@H]1C[C@H]3[C@H](N(C)C)C(O)=C(C(N)=O)C(=O)[C@@]3(O)C(O)=C1C2=O | Mycobacteroides abscessus | microbial growth, resazurin | ATCC19977 | – | IC50 | 0.59 µg/mL |
| CO/N=c1\cc2n(-c3ccc(Cl)cc3)c3ccccc3nc-2cc1Nc1ccc(Cl)cc1 | Mycobacteroides abscessus | microbial growth | – | clinical isolate | MIC | > 30 µM |
| O=C(NO)c1ccc(CNc2nc3cccc(-c4ccc5c(c4)OCO5)n3n2)cc1 | T47D | cell growth or viability, SRB | – | – | GI50 | 0.43 µM |
| C=CC(=O)NC1CCN(c2ncc3ncnc(Nc4ccc(Oc5ccc6c(c5)ncn6C)c(C)c4)c3n2)CC1 | ONS-76 | cell growth or viability | – | – | EC50 | 0.483 µM |
| C=CCO/N=c1\cc2n(-c3ccc(Cl)cc3)c3ccccc3nc-2cc1Nc1ccc(Cl)cc1 | Mycobacteroides abscessus | microbial growth | – | clinical isolate | MIC | > 30 µM |
| CN(C)c1cc(NC(=O)Cc2cncnc2)c(O)c2c1C[C@H]1C[C@H]3[C@H](N(C)C)C(O)=C(C(N)=O)C(=O)[C@@]3(O)C(O)=C1C2=O | Mycobacteroides abscessus | microbial growth, resazurin | ATCC19977 | – | IC50 | 0.74 µg/mL |
| OC(C#Cc1ccc(F)c(F)c1)c1ccccc1 (stereo not shown) | Pseudomonas aeruginosa | microbial growth, absorbance | – | 100 µM, 24 h | activity vs control | 97% |
| CN(C)c1cc(NC(=O)Cc2cscn2)c(O)c2c1C[C@H]1C[C@H]3[C@H](N(C)C)C(O)=C(C(N)=O)C(=O)[C@@]3(O)C(O)=C1C2=O | Mycobacteroides abscessus | microbial growth, resazurin | ATCC19977 | – | IC50 | 0.23 µg/mL |
| COc1cc(C#CC(=O)c2ccccc2OC)ccc1O | Pseudomonas aeruginosa | microbial growth, absorbance | – | 10 µM, 24 h | activity vs control | 91% |
| C=C(F)C(=O)N1CCN(c2nc(OC[C@@H]3CCCN3C)nc3c2CCN(c2cccc4cccc(Cl)c24)C3)C[C@@H]1CC#N | MIA PaCa-2 | cell growth or viability, ATP luminescence | – | 3D culture | IC50 | 0.00251 µM |
| CN(C)c1cc(NC(=O)CNC(C)(C)C)c(O)c2c1C[C@H]1C[C@H]3[C@H](N(C)C)C(O)=C(C(N)=O)C(=O)[C@@]3(O)C(O)=C1C2=O | Mycobacteroides abscessus | microbial growth, resazurin | ATCC19977 | – | IC50 | 0.28 µg/mL |
| O=C(C#Cc1ccc(F)c(F)c1)c1ccccc1 | Pseudomonas aeruginosa | microbial growth, absorbance | – | 10 µM, 24 h | activity vs control | 94% |
| CN(C)c1cc(NC(=O)Cc2cccnn2)c(O)c2c1C[C@H]1C[C@H]3[C@H](N(C)C)C(O)=C(C(N)=O)C(=O)[C@@]3(O)C(O)=C1C2=O | Mycobacteroides abscessus | microbial growth, resazurin | ATCC19977 | – | IC50 | 1.67 µg/mL |
| OC(C#Cc1ccc(F)c(F)c1)c1cccc(Cl)c1 (stereo not shown) | Pseudomonas aeruginosa | microbial growth, absorbance | – | 10 µM, 24 h | activity vs control | 96% |
| CC(C)/N=c1\cc2n(-c3ccc(Cl)cc3)c3ccccc3nc-2cc1Nc1ccc(Cl)cc1 | Mycobacteroides abscessus | microbial growth | – | clinical isolate | MIC | 3.75 µM (≈ 1.78 µg/mL) |
| CN(C)c1cc(NC(=O)CCc2ccccc2)c(O)c2c1C[C@H]1C[C@H]3[C@H](N(C)C)C(O)=C(C(N)=O)C(=O)[C@@]3(O)C(O)=C1C2=O | Mycobacteroides abscessus | microbial growth, resazurin | ATCC19977 | – | IC50 | 8.87 µg/mL |
| CCOC(=O)CNC(=O)CO/N=c1\cc2n(-c3ccc(Cl)cc3)c3ccccc3nc-2cc1Nc1ccc(Cl)cc1 | Mycobacteroides abscessus | microbial growth | – | clinical isolate | MIC | > 30 µM |
| COc1ccc(C(=O)C#Cc2ccc(O)c(OC)c2)cc1 | Pseudomonas aeruginosa | microbial growth, absorbance | – | 10 µM, 24 h | activity vs control | 95% |
| CN(C)c1cc(NC(=O)c2ccccc2)c(O)c2c1C[C@H]1C[C@H]3[C@H](N(C)C)C(O)=C(C(N)=O)C(=O)[C@@]3(O)C(O)=C1C2=O | Mycobacteroides abscessus | microbial growth, resazurin | ATCC19977 | – | IC50 | 13.8 µg/mL |
| C[C@H](NC(=O)CO/N=c1\cc2n(-c3ccc(Cl)cc3)c3ccccc3nc-2cc1Nc1ccc(Cl)cc1)C(=O)O | Mycobacteroides abscessus | microbial growth | – | clinical isolate | MIC | > 30 µM |
| COc1ccccc1C(=O)C#Cc1ccc(F)c(F)c1 | Pseudomonas aeruginosa | microbial growth, absorbance | – | 100 µM, 24 h | activity vs control | 83% |
